Experimental data reported in ChEMBL document CHEMBL2412970, “Synthesis and anticancer activity of 2,4-disubstituted furo[3,2-b]indole derivatives” (Eur J Med Chem, 2013).
pIC50: −log10 of the molar value. The source made the active and inactive calls. The rule behind the calls is not given here.

Legend:
COLO 205 = test: Cytotoxicity against human COLO205 cells after 48 hrs by MTT assay; format: functional, cell-based; conditions: COLO 205, 48 h
Procedure, shortened: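 Cells were treated with a range of concentrations for 48 h. Viability was read by MTT: formazan was dissolved in DMSO and absorbance read at 570 nm. Untreated or 0.1% DMSO cells served as control. Data are mean from three independent experiments. HL-60, H460 and COLO 205 were kept in RPMI-1640 with 10% FBS and penicillin/streptomycin.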

ACHN = test: Cytotoxicity against human ACHN cells after 48 hrs by sulforhodamine B assay; format: functional
A498 [1] = test: Cytotoxicity against human A498 cells assessed as reduction in cell viability at 0.25 uM after 48 hrs by MTT assay relative to control; format: functional
OVCAR-4 = test: Cytotoxicity against human OVCAR4 cells after 48 hrs by sulforhodamine B assay; format: functional; conditions: OVCAR-4, 48 h
A498 [2] = test: Induction of apoptosis in human A498 cells assessed as late apoptotic cells at 0.5 uM after 24 hrs by AnnexinV/FITC-propidium iodide staining-based flow cytometry (reference value: 9.6%); format: functional
Procedure, shortened: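 Flow cytometry with annexin V-FITC/PI double labeling of A498 cells treated for 12, 24, 36 or 48 h; untreated cells served as the 0 h control. Stained in binding buffer for 15 min at room temperature in the dark, with more binding buffer added just before analysis. Annexin V+/PI− (Q4) counted as early apoptotic and annexin V+/PI+ (Q2) as late apoptotic.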

A498 [3] = test: Antitumor activity against human A498 cells xenografted in BALB/cAnN.Cg-Foxn1nu/CrlNarl nude mouse assessed as suppression of tumor growth at 30 to 60 mg/kg/day, ip qd; format: functional, organism-based; conditions: TDE = time-dependent effect
Procedure, shortened: (§1)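 Male nude mice (18–20 g, 4–6 weeks) were inoculated subcutaneously with A498 cells, 2 × 10⁶ per mouse in 0.1 mL PBS. Once tumors reached 100 mm³, mice were randomized and given ip doses of 30 or 60 mg/kg, 5 times per week for 4 weeks. Body weight and tumor size were recorded every 7 days over 28 days. Volume = 1/2 ([…]).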

A498 [4] = test: Antitumor activity against human A498 cells xenografted in ip dosed BALB/cAnN.Cg-Foxn1nu/CrlNarl nude mouse assessed as suppression of tumor growth administered qd for 5 times a week for 28 days measured every 7 days; format: functional, organism-based; procedure, shortened: as §1
HCT-15 = test: Cytotoxicity against human HCT15 cells after 48 hrs by sulforhodamine B assay; format: functional; conditions: HCT-15, 48 h
HCC 2998 = test: Cytotoxicity against human HCC2998 cells after 48 hrs by sulforhodamine B assay; format: functional; conditions: HCC 2998, 48 h
A498 [5] = test: Induction of apoptosis in human A498 cells assessed as increase in Apaf-1 level at 0.5 uM after 6 to 48 hrs by Western blotting analysis; format: functional, cell-based
Procedure, shortened: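 A498 cells exposed for 6, 12, 24, 36 or 48 h, then washed in PBS and lysed. Lysates were held on ice for 30 min and spun at 12 000g for 20 min. Supernatant protein was measured by Bradford assay, run on 10% SDS-PAGE and transferred to nitrocellulose. Blots were probed for AIF, Endo G, Apaf-1, cytochrome c, caspase 9 and caspase 3, with β-actin as loading control; n = 3 independent experiments.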

SN12C = test: Cytotoxicity against human SN12C cells after 48 hrs by sulforhodamine B assay; format: functional
CAKI-1 = test: Cytotoxicity against human Caki1 cells after 48 hrs by sulforhodamine B assay; format: functional; conditions: CAKI-1, 48 h
A498 [6] = test: Cell cycle arrest in human A498 cells assessed as accumulation at S phase at 0.5 uM after 36 hrs by propidium iodide staining-based flow cytometry (reference value: 15.92 +/- 0.03%); format: functional
SK-MEL-28 = test: Cytotoxicity against human SK-MEL-28 cells after 48 hrs by sulforhodamine B assay; format: functional; conditions: SK-MEL-28, 48 h
A498 [7] = test: Cytotoxicity against human A498 cells after 48 hrs by MTT assay; format: functional, cell-based
A498 [8] = test: Cell cycle arrest in human A498 cells assessed as accumulation at sub-G1 phase at 0.5 uM by propidium iodide staining-based flow cytometry; format: functional; conditions: TDE = time-dependent effect
NCI-H322M = test: Cytotoxicity against human NCI-H322M cells after 48 hrs by sulforhodamine B assay; format: functional
A498 [9] = test: Induction of apoptosis in human A498 cells assessed as early apoptotic cells at 0.5 uM after 36 hrs by AnnexinV/FITC-propidium iodide staining-based flow cytometry (reference value: 3.9%); format: functional
K562 = test: Cytotoxicity against human K562 cells after 48 hrs by sulforhodamine B assay; format: functional; conditions: K562, 48 h
A498 [10] = test: Cell cycle arrest in human A498 cells assessed as accumulation at S phase at 0.5 uM after 48 hrs by propidium iodide staining-based flow cytometry (reference value: 15.92 +/- 0.03%); format: functional
MOLT-4 = test: Cytotoxicity against human MOLT4 cells after 48 hrs by sulforhodamine B assay; format: functional; conditions: MOLT-4, 48 h
A498 [11] = test: Antitumor activity against human A498 cells xenografted in BALB/cAnN.Cg-Foxn1nu/CrlNarl nude mouse assessed as suppression of tumor growth at 60 mg/kg/day, ip qd administered 5 times a week for 28 days measured every 7 days relative to control; format: functional; conditions: route intraperitoneal, read-out: TGI; procedure, shortened: as §1
SF-268 = test: Cytotoxicity against human SF268 cells after 48 hrs by sulforhodamine B assay; format: functional; conditions: SF-268, 48 h
A498 [12] = test: Cytotoxicity against human A498 cells after 48 hrs by sulforhodamine B assay; format: functional; conditions: A498, 48 h
SW-620 = test: Cytotoxicity against human SW620 cells after 48 hrs by sulforhodamine B assay; format: functional; conditions: SW-620, 48 h
A498 [13] = test: Induction of apoptosis in human A498 cells assessed as early apoptotic cells at 0.5 uM after 48 hrs by AnnexinV/FITC-propidium iodide staining-based flow cytometry (reference value: 3.9%); format: functional
[14] = read-out: pLC50 (the source's name) (converted)

OCc1ccc(Cn2c3ccccc3c3oc(CO)cc32)o1
pIC50 (COLO 205): 4.51 | GI50 (ACHN): 79.4 µM | CC50 (ACHN; [14]): > 100 µM | TGI (ACHN; read-out: pTGI): > 100 µM | Activity (A498 [1]): 39.5% | GI50 (OVCAR-4): 4.27 µM | CC50 (OVCAR-4; [14]): > 100 µM | TGI (OVCAR-4; read-out: pTGI): > 100 µM | Activity (A498 [2]): 15.6% | Activity (A498 [3]): tde | Activity (A498 [4]): Dose-dependent effect | GI50 (HCT-15): 87.1 µM | CC50 (HCT-15; [14]): > 100 µM | TGI (HCT-15; read-out: pTGI): > 100 µM | GI50 (HCC 2998): > 100 µM | CC50 (HCC 2998; [14]): > 100 µM | TGI (HCC 2998; read-out: pTGI): > 100 µM | Activity (A498 [5]): Active | GI50 (SN12C): > 100 µM | CC50 (SN12C; [14]): > 100 µM | TGI (SN12C; read-out: pTGI): > 100 µM | GI50 (CAKI-1): 51.3 µM | CC50 (CAKI-1; [14]): > 100 µM | TGI (CAKI-1; read-out: pTGI): > 100 µM | Activity (A498 [6]): 14.33% | GI50 (SK-MEL-28): > 100 µM | CC50 (SK-MEL-28; [14]): > 100 µM | TGI (SK-MEL-28; read-out: pTGI): > 100 µM | Activity (A498 [7]): Dose-dependent effect | pIC50 (A498 [7]; A498, 48 h): 6.68 | Activity (A498 [8]): tde | GI50 (NCI-H322M): > 100 µM | CC50 (NCI-H322M; [14]): > 100 µM | TGI (NCI-H322M; read-out: pTGI): > 100 µM | Activity (A498 [9]): 21.5% | GI50 (K562): 45.7 µM | CC50 (K562; [14]): > 100 µM | TGI (K562; read-out: pTGI): > 100 µM | Activity (A498 [10]): 10.64% | GI50 (MOLT-4): 77.6 µM | CC50 (MOLT-4; [14]): > 100 µM | TGI (MOLT-4; read-out: pTGI): > 100 µM | inhibition in vivo at 60 mg/kg/day (A498 [11]): 80% | GI50 (SF-268): 97.7 µM | CC50 (SF-268; [14]): > 100 µM | TGI (SF-268; read-out: pTGI): > 100 µM | GI50 (A498 [12]): 141 nM | CC50 (A498 [12]; read-out: pLC50 (converted)): 661 nM | TGI (A498 [12]; read-out: pTGI (converted)): 302 nM | GI50 (SW-620): > 100 µM | CC50 (SW-620; [14]): > 100 µM | TGI (SW-620; read-out: pTGI): > 100 µM | Activity (A498 [13]): 41%
